Screens as filed in PubChem.
Exocytosis inh: LAMP-1 surface exposure blockers, TALL-104 cells – cell-based, flow cytometry, MLPCN library, primary screen | TALL-104 LAMP-1 surface exposure; cells stimulated with thapsigargin and PMA | inhibition, % at 10 µM | 0.66% of 360,000 active;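 active means inhibition above about 55%, limit read from the data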
Mdm2-MdmX inh: inhibitors of human Mdm2-MdmX association, primary screen, cell-based, luminescence, split luciferase, SaOS-2, uHTS. Protein Mdm4 (Homo sapiens) + E3 ubiquitin-protein ligase Mdm2 (Homo sapiens), …. SaOS-2 split-luciferase Mdm2/MdmX complementation. inhibition, % at 8 µM. 3% of 330,000 active. AID 485346, 2010;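 active means inhibition of at least 50% at 8 µM in the primary screen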
Target sequence (O15151 whole entry, looked up): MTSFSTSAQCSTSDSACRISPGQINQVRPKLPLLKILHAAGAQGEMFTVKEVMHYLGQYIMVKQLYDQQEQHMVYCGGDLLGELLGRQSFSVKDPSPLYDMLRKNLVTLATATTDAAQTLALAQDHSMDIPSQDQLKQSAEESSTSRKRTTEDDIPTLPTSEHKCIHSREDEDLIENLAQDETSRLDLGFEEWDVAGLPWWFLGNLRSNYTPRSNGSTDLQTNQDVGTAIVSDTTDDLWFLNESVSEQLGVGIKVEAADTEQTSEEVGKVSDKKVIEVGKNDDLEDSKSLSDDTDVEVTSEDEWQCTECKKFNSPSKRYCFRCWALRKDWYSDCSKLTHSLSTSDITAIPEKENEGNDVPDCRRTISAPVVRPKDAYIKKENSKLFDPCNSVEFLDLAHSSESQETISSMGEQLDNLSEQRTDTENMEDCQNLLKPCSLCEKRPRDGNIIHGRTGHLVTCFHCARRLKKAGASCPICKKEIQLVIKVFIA
Target sequence (Q00987 whole entry, looked up): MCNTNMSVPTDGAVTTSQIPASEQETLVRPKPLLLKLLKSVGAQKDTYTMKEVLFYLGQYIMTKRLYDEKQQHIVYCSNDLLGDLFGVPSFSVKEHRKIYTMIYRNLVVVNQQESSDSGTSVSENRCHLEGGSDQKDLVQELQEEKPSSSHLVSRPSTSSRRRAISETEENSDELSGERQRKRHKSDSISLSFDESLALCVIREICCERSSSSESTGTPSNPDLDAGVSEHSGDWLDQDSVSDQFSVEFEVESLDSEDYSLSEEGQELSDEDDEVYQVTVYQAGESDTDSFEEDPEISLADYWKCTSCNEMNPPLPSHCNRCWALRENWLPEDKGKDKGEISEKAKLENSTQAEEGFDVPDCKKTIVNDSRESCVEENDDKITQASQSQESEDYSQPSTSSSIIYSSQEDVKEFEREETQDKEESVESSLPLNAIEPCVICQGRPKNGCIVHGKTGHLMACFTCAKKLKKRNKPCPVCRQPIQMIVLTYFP
XBP1 UPR activ: activators of adaptive XBP1 UPR arm, primary screen, cell-based, CHO-XBP1 luciferase reporter, luminescence, uHTS | IRE1-XBP1 UPR activation; percent of tunicamycin response, DMSO as zero | activation, % at 20 µM | 0.33% of 330,000 active | AID 463104, 2010;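 active means versus positive control, 20 µM dose yields 30% or more activation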
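incubation = overnight seeding at 37 °C, 6 h compound treatment at 37 °C | assay system = CHO-XBP1 cells stably carrying IRE1-XBP1-driven luciferase reporter | input = 1000 cells per well | detection = luciferase luminescence | dosing = single point, 20 µM final compound, 1% DMSO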
CHOP UPR activ: activators of apoptotic CHOP UPR arm, primary screen, cell-based, CHO-CHOP luciferase reporter, luminescence, uHTS | UPR activation; percent of tunicamycin response over DMSO baseline | activation, % at 10 µM | 0.34% of 330,000 active | AID 449763, 2010;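 active means at 10 µM dose, activation of 40% or more, normalized to positive control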
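System: CHO CHOP reporter cells. Amount: 500 cells per well. Buffer or medium: F12 medium, 10% FBS. Compound dosing: one dose, 10 µM in 0.5% DMSO. Incubation: 6 h compound exposure at 37 °C after overnight seeding. Technique: Steady-Glo luciferase luminescence. Benchmarks: tunicamycin and DMSO controls.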
ABHD5-PLIN5 inh: ABHD5-PLIN5 interaction inhibitors, primary screen, cell lysate, split luciferase complementation, luminescence. Split G. princeps luciferase complementation, 4 h. inhibition, % at 4 µM. 0.78% of 360,000 active;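 active means inhibition above the mean inhibition across every tested compound plus 3 SD, cut at about 22% in these data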
Mdm2 MdmX conf: Mdm2-MdmX complex disruptors, retested hits, confirmation, luminescence, single concentration; shares compounds with Mdm2-MdmX inh; Mdm2-MdmX binding, luminescent assay; inhibition, % at 8 µM; 55% of 10,000 active; AID 489028, 2010; in the data active means inhibition above about 40%
Full FLuc ctr: full-length luciferase signal inhibition, confirmation, counter-screen for Mdm2/MdmX interaction inhibitor project, cell-based, single concentration, SaOS-2. shares compounds with Mdm2-MdmX inh. SaOS-2 full-length luciferase counterscreen, luminescence. inhibition, % at 8 µM. 77% of 6,200 active;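 active means mean inhibition at 8 µM reaching about 37%, which flags the compound as non-specific, limit read from the data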;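 further: p53-null SaOS-2 cells with luciferase driven by a doxycycline-inducible promoter; compound on cells about two nights before reading with doxycycline added after day one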
Hits are given with their value. Compounds with a hit are over-represented: about 4% of the library has one in this group of screens.

For O=C(Nc1ccc(F)cc1)c1nc[nH]c1C(=O)Nc1ccc([N+](=O)[O-])cc1 the results were Exocytosis inh inactive, Mdm2-MdmX inh 92.4, XBP1 UPR activ inactive, CHOP UPR activ inactive, ABHD5-PLIN5 inh inactive and Mdm2 MdmX conf inactive.
For COc1ccccc1Nc1nc(NCCCN(C)C)nc(N)c1[N+](=O)[O-] the results were Exocytosis inh inactive, Mdm2-MdmX inh inactive, XBP1 UPR activ inactive, CHOP UPR activ inactive and ABHD5-PLIN5 inh inactive.
Screening CCS(=O)(=O)c1ncc(Cl)c(C(=O)Nc2ccccc2OC)n1 returned Exocytosis inh inactive, Mdm2-MdmX inh 95.6, XBP1 UPR activ inactive, CHOP UPR activ inactive, ABHD5-PLIN5 inh inactive, Mdm2 MdmX conf 99.7 and Full FLuc ctr 44.7.
`CC(C)CC(=O)Nc1c2c(nn1-c1ccc(F)cc1)CS(=O)(=O)C2` gave Exocytosis inh inactive, Mdm2-MdmX inh inactive, XBP1 UPR activ inactive, CHOP UPR activ inactive and ABHD5-PLIN5 inh inactive.
OCC1(CC2CCCCO2)CCN(Cc2nc3ccccc3[nH]2)CC1 (configuration not stated) was read as Exocytosis inh inactive, Mdm2-MdmX inh inactive, XBP1 UPR activ inactive, CHOP UPR activ inactive and ABHD5-PLIN5 inh inactive.
CCCn1nc(C(=O)Nc2nc(-c3ccccn3)cs2)c2ccccc2c1=O was read as Exocytosis inh inactive, Mdm2-MdmX inh 61.7, XBP1 UPR activ inactive, CHOP UPR activ inactive, ABHD5-PLIN5 inh inactive, Mdm2 MdmX conf 50.0 and Full FLuc ctr 52.6.
`CC(C)C[C@H](NC(=O)c1[nH]cnc1C(=O)N[C@@H](Cc1ccccc1)C(=O)OC(C)(C)C)C(=O)OC(C)(C)C` gave Exocytosis inh inactive, Mdm2-MdmX inh 79.5, XBP1 UPR activ inactive, CHOP UPR activ inactive, ABHD5-PLIN5 inh inactive and Mdm2 MdmX conf inactive.
CC(C)=NOc1cc(NC(=O)CCl)cc([N+](=O)[O-])c1 was read as Exocytosis inh inactive, Mdm2-MdmX inh 94.8, XBP1 UPR activ inactive, CHOP UPR activ inactive, ABHD5-PLIN5 inh inactive, Mdm2 MdmX conf 69.6 and Full FLuc ctr 56.1.
For CCN1C(=NCCOC)N[C@@H](c2cccc(F)c2)C(C(=O)OC)=C1C the results were Exocytosis inh inactive, Mdm2-MdmX inh inactive, XBP1 UPR activ inactive, CHOP UPR activ inactive and ABHD5-PLIN5 inh inactive.
C=CC[C@@H](CC(=O)N(CCO)Cc1ccccc1)C(=O)NC[C@H](OC(=O)[C@@H](CC=C)Cc1ccc(F)cc1)c1ccccc1 was read as Exocytosis inh inactive, Mdm2-MdmX inh 85.4, XBP1 UPR activ inactive, CHOP UPR activ inactive, ABHD5-PLIN5 inh inactive, Mdm2 MdmX conf 70.6 and Full FLuc ctr 49.0.
For CN(c1ccccc1)S(=O)(=O)c1ccc(Cl)c(C(=O)NC2=NCCS2)c1 the results were Exocytosis inh inactive, Mdm2-MdmX inh inactive, XBP1 UPR activ inactive, CHOP UPR activ inactive and ABHD5-PLIN5 inh inactive.
Screening Oc1c(N=NC(=S)Nc2ccccc2F)c2ccccc2n1Cc1ccccc1Cl returned Exocytosis inh inactive, Mdm2-MdmX inh inactive, XBP1 UPR activ inactive, CHOP UPR activ inactive and ABHD5-PLIN5 inh inactive.
`Cc1cccn2c(=O)nc(SCC(=O)N3N=C(c4cccs4)CC3c3ccc(F)cc3)nc12` (configuration not stated) gave Exocytosis inh inactive, Mdm2-MdmX inh 51, XBP1 UPR activ inactive, CHOP UPR activ inactive, ABHD5-PLIN5 inh inactive, Mdm2 MdmX conf 51 and Full FLuc ctr 71.
`CCOC(=O)c1oc2nc(C(C)C)c3c(c2c1N)CCC3` gave Exocytosis inh inactive, Mdm2-MdmX inh inactive, XBP1 UPR activ inactive, CHOP UPR activ inactive and ABHD5-PLIN5 inh inactive.
`COc1ccc(OCc2cccc(C(=O)O)c2)cc1` gave Exocytosis inh inactive, Mdm2-MdmX inh 85, XBP1 UPR activ inactive, CHOP UPR activ inactive, ABHD5-PLIN5 inh inactive, Mdm2 MdmX conf 81 and Full FLuc ctr 50.
`O=C(Nc1ccccc1)c1nc[nH]c1C(=O)NCCCCCCNC(=O)c1[nH]cnc1C(=O)Nc1ccccc1` gave Exocytosis inh inactive, Mdm2-MdmX inh 87.2, XBP1 UPR activ inactive, CHOP UPR activ inactive, ABHD5-PLIN5 inh inactive and Mdm2 MdmX conf inactive.
Screening CC(=O)c1cccc(Nc2ncnc3ccc(Br)cc23)c1 returned Exocytosis inh inactive, Mdm2-MdmX inh 67, XBP1 UPR activ inactive, CHOP UPR activ inactive, ABHD5-PLIN5 inh inactive, Mdm2 MdmX conf 47 and Full FLuc ctr 38.
CCCCNS(=O)(=O)CCNCCc1ccccc1 was read as Exocytosis inh inactive, Mdm2-MdmX inh inactive, XBP1 UPR activ inactive, CHOP UPR activ inactive and ABHD5-PLIN5 inh inactive.
COc1cc(/C=C2\CCC(C3CCCC3)C2=O)cc(OC)c1OC (configuration not stated) was read as Exocytosis inh inactive, Mdm2-MdmX inh inactive, XBP1 UPR activ inactive, CHOP UPR activ inactive and ABHD5-PLIN5 inh inactive.
For Cc1cc2c(c(/C=C/C(=O)c3ccccc3)c1)OC1(C=C2)Oc2ccccc2C(=O)N1C (configuration not stated) the results were Exocytosis inh inactive, Mdm2-MdmX inh 91, XBP1 UPR activ inactive, CHOP UPR activ inactive, ABHD5-PLIN5 inh inactive, Mdm2 MdmX conf 83 and Full FLuc ctr 48.
`CC(=O)OC[C@]12CC[C@H]3[C@@](C)(CC[C@H]4C(C)(C)CCC[C@]34C)[C@@H]1C[C@@H](C1=CC(=O)O[C@@H]1OC(C)=O)O2` gave Mdm2-MdmX inh 100, XBP1 UPR activ inactive, CHOP UPR activ inactive, Mdm2 MdmX conf 99 and Full FLuc ctr inactive.
For COC1=CC(=O)c2ccccc2C1=O the results were Exocytosis inh inactive, Mdm2-MdmX inh 50.9, XBP1 UPR activ inactive, CHOP UPR activ inactive, ABHD5-PLIN5 inh inactive and Mdm2 MdmX conf inactive.
For CCOC(=O)C1=C(N)n2c(s/c(=C\c3ccncc3)c2=O)=C(C(=O)OCC)C1c1ccncc1 (configuration not stated) the results were Exocytosis inh inactive, Mdm2-MdmX inh inactive, XBP1 UPR activ inactive, CHOP UPR activ inactive and ABHD5-PLIN5 inh inactive.
Screening CCCCNC(=O)C1(C)CCN1C(=O)c1ccc(OC)c(F)c1 (configuration not stated) returned Exocytosis inh inactive and ABHD5-PLIN5 inh inactive.
